ChEMBL document CHEMBL2321760, “Design, synthesis, and biological evaluation of a series of benzo[de][1,7]naphthyridin-7(8H)-ones bearing a functionalized longer chain appendage as novel PARP1 inhibitors” (J Med Chem, 2013)
pIC50: −log10 of the molar value. The source made the active and inactive calls. The calls are words filed in the database; no cut-off is given here.

How the values were obtained:
[1] = target: Poly [ADP-ribose] polymerase 1 (Homo sapiens, UniProt P09874); assay: Inhibition of human recombinant PARP1 after 1 hr by ELISA
Poly [ADP-ribose] polymerase 1, sequence (P09874 whole entry): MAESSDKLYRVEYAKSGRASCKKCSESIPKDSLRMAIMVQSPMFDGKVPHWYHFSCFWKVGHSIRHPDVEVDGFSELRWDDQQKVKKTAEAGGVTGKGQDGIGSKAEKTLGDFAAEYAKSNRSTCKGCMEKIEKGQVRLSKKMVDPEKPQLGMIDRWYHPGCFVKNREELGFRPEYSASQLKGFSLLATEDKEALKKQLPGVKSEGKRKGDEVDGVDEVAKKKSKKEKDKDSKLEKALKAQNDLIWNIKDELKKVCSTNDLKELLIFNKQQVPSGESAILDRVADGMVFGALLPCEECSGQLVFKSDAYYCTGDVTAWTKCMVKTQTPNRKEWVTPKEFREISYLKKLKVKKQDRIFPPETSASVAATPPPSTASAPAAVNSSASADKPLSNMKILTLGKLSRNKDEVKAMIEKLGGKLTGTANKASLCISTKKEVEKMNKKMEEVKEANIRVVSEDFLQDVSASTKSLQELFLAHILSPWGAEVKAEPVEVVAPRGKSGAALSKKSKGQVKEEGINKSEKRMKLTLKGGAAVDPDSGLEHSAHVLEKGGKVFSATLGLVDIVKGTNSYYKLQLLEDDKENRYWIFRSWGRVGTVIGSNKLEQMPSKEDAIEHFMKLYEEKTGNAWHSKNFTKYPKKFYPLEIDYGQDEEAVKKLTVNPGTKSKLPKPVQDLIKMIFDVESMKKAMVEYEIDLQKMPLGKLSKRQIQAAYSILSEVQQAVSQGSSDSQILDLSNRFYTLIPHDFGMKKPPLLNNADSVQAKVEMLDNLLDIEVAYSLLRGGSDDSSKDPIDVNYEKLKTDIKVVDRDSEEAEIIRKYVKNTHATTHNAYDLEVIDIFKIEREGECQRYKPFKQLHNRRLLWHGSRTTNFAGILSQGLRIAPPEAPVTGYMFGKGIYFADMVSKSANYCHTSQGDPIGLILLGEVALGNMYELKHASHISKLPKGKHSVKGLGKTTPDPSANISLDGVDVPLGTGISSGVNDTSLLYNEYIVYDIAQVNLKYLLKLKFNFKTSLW

[2] = Cytotoxicity against Chinese hamster BRCA2-deficient VC8 cells assessed as growth inhibition; assay type: cell-based; details: Cricetulus griseus, V-C8
How it was run: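 V-C8 (BRCA2-deficient Chinese hamster lung fibroblasts) grown in F12 with 10% FBS, 37 °C, 5% CO2. Six concentrations per test. CC50 is the concentration reducing proliferation and growth by 50%, calculated by Logit method from at least three independent tests.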

[3] = Cytotoxicity against Chinese hamster V79 cells expressing wild type BRCA2 assessed as growth inhibition; assay type: cell-based, Cricetulus griseus
How it was run: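 V79 (wild-type Chinese hamster lung fibroblasts) grown in RPMI-1640 with 10% FBS, 37 °C, 5% CO2. Six concentrations per test. CC50 is the concentration reducing proliferation and growth by 50%, calculated by Logit method from at least three independent tests.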

[4] = Cytotoxicity against human BRCA1-deficient MDA-MB-436 cells assessed as growth inhibition; assay type: cell-based
How it was run: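 Proliferation assay in BRCA1-mutant human breast cancer MDA-MB-436 cells. Six concentrations per test. CC50 calculated by Logit method from at least three independent tests.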

[5] = Ratio of AZD2281 CC50 to compound CC50 for human BRCA1-deficient MDA-MB-436 cells; assay type: ADME
SK-OV-3 [6] = assay: Potentiation of temozolomide-induced cytotoxicity in human SKOV3 cells assessed as reduction in temozolomide IC50 at 1 uM after 7 days by sulforhodamine B assay; assay type: functional
How it was run: (§1)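 SKOV3 cells in DMEM with 10% FBS were given gradient concentrations of temozolomide, alone or with compound at 0.5 or 1.0 µM, for 7 days. Cytotoxicity read by sulforhodamine B. Temozolomide IC50 reported as mean ± SD, n=3.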

[7] = Tmax in rat at 20 mg/kg, po; assay type: ADME, organism-based; parameters: dose 20 mg/kg, route oral; details: in vivo
How it was run: (§2)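 Rat oral PK, 20 mg/kg po. Vehicle DMSO, Tween 80, normal saline. Cmax, Tmax, AUC0-∞ and oral bioavailability F taken from plasma concentration-time curves. Values are the average of three runs.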

[8] = target: Poly [ADP-ribose] polymerase 1 (Cricetulus griseus) (UniProt Q9R152); assay: Inhibition of PARP1 in Chinese hamster BRCA2-deficient VC8 cells assessed as impairment of cell cycle progression at 0.5 uM after 24 hrs by propidium iodide staining-based FACS flow cytometric analysis
Poly [ADP-ribose] polymerase 1 (Cricetulus griseus), sequence (Q9R152 whole entry): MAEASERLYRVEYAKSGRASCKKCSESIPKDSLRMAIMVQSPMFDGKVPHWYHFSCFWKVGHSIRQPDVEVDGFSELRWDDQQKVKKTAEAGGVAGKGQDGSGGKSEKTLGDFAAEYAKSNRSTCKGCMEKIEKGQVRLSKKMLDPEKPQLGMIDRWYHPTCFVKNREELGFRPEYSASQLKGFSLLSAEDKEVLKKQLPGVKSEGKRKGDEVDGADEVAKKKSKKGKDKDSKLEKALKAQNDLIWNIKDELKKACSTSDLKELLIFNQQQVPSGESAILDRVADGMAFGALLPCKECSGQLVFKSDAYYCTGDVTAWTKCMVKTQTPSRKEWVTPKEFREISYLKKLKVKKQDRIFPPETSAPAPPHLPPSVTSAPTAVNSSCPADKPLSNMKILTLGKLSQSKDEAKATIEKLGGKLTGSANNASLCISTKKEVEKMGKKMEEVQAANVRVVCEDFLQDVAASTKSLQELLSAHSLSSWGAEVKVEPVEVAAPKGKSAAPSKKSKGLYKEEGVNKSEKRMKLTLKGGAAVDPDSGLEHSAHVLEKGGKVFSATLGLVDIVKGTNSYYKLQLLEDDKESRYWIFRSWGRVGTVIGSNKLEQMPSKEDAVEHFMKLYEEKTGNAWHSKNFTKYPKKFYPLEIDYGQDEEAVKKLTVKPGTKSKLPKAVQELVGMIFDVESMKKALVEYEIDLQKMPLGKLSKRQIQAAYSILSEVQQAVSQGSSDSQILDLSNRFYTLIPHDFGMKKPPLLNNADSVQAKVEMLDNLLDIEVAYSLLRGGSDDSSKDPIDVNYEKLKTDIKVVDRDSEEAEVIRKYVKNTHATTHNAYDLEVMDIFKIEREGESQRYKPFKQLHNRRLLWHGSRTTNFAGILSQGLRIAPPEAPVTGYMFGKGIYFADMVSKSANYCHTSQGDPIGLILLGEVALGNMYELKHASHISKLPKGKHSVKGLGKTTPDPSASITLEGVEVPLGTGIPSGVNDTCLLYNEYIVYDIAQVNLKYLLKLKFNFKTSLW
How it was run: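 BRCA2-deficient V-C8 cells treated with compound at 0.5 µM, 37 °C, 24 h. Cells then harvested, fixed and stained with 10 µg/mL propidium iodide. Cell-cycle distribution read by flow cytometry, at least 10,000 events per sample.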

SK-OV-3 [9] = assay: Potentiation of temozolomide-induced cytotoxicity in human SKOV3 cells assessed as reduction in temozolomide IC50 at 0.5 uM after 7 days by sulforhodamine B assay; assay type: functional; how it was run: as §1
[10] = Half life in rat at 10 mg/kg, iv; assay type: ADME, organism-based; parameters: dose 10 mg/kg, route intravenous; details: in vivo
How it was run: (§3)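 Rat intravenous PK, 10 mg/kg iv. Vehicle DMSO, Tween 80, normal saline. Clearance, Vss and half-life derived from plasma concentration-time data. Values are the average of three runs.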

[11] = Volume of distribution at steady state in rat at 10 mg/kg, iv; assay type: ADME, organism-based; parameters: dose 10 mg/kg, route intravenous; details: in vivo, read-out: Vdss; how it was run: as §3
[12] = (§4) Clearance in rat at 10 mg/kg, iv; assay type: ADME, organism-based; parameters: dose 10 mg/kg, route intravenous; details: in vivo; how it was run: as §3
PARP 1, 2 and 3 = PARP 1, 2 and 3 (Homo sapiens, UniProt P09874+Q9Y6F1+Q9UGN5); assay: Inhibition of PARP1/PARP2 in human SKOV3 cells assessed as reduction in H2O2-induced PARylation incubated for 4 hrs prior to H2O2 treatment; assay type: cell-based; details: sk-ov-3
hERG (KCNH2) = hERG (KCNH2) (Homo sapiens, UniProt Q12809); assay: Inhibition of human ERG at 5 uM relative to control
hERG (KCNH2), sequence (Q12809 whole entry): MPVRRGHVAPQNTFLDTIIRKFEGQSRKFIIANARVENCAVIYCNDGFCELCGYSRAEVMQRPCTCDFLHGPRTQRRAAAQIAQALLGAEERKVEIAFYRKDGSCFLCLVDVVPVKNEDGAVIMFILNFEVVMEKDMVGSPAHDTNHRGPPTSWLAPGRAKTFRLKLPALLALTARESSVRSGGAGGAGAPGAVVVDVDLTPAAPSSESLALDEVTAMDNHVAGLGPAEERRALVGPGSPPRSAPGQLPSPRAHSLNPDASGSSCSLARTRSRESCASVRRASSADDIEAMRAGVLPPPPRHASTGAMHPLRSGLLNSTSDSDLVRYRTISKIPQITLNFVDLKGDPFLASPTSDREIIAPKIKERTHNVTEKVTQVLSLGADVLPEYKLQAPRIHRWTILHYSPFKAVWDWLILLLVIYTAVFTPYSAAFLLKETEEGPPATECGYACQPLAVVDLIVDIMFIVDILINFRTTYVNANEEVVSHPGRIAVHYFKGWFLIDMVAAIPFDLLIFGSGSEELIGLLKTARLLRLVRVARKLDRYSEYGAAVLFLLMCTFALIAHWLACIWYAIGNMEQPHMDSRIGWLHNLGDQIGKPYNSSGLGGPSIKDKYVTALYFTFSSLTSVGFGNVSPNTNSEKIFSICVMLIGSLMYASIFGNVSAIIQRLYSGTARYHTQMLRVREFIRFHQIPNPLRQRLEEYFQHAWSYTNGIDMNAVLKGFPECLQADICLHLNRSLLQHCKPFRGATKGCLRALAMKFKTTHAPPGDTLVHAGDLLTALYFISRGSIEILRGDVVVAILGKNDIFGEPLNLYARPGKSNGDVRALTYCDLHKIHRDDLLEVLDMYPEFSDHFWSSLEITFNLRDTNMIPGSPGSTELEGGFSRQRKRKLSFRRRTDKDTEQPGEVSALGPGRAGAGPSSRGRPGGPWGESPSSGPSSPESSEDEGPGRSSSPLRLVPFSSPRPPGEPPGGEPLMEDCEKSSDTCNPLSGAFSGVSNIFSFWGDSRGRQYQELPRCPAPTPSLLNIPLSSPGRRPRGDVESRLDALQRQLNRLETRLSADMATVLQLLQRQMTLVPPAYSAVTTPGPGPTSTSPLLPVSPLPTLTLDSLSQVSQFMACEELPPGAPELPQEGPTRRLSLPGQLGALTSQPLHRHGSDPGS

[13] = Cmax in rat at 20 mg/kg, po; assay type: ADME, organism-based; parameters: dose 20 mg/kg, route oral; details: in vivo; how it was run: as §2
[14] = Ratio of CC50 for Chinese hamster BRCA2-deficient VC8 cells to IC50 for human recombinant PARP1
[15] = (§5) AUC (0 to infinity) in rat at 20 mg/kg, po; assay type: ADME, organism-based, Plasma; parameters: time infinity, dose 20 mg/kg, route oral; details: plasma; how it was run: as §2
[16] = (§6) Oral bioavailability in rat at 20 mg/kg; assay type: ADME, organism-based; details: in vivo; how it was run: as §2
Rattus norvegicus [17] = assay: as §4; assay type: ADME, organism-based; parameters: dose 10 mg/kg, route intravenous; details: in vivo; how it was run: as §3
[18] = Ratio of AZD2281 CC50 to compound CC50 for Chinese hamster BRCA2-deficient VC8 cells; assay type: ADME, cell-based, Cricetulus griseus
Rattus norvegicus [19] = assay: as §5; assay type: ADME, organism-based, Plasma; parameters: time infinity, dose 20 mg/kg, route oral; details: in vivo; how it was run: as §2
Rattus norvegicus [20] = assay: as §6; assay type: ADME, organism-based; details: in vivo; how it was run: as §2

Structure (SMILES) | pIC50 [1] | CC50 [2] | CC50 [3] | other results
O=C1NCC2c3c(cccc31)CCN2CC(=O)N1CCn2c(nnc2C(F)(F)F)C1 (stereo not drawn) | < 5.00 | – | – | –
O=C(c1cc(Cc2n[nH]c(=O)c3ccccc23)ccc1F)N1Cc2cccc3c2C(C1)NCC3 (stereo not drawn) | 8.86 | 630 nM | > 10 µM | CC50 [4]: 556 nM
O=C(NC1CC(=O)c2ccccc21)c1cc(Cc2n[nH]c(=O)c3ccccc23)ccc1F (stereo not drawn) | 7.08 | > 10000 nM | > 10 µM | –
O=C(CCN1CCc2cccc3c2C1CNC3=O)NCC(=O)N1CCN(c2ncccn2)CC1 (stereo not drawn) | 5.07 | – | – | –
O=C1NCC2c3c(cccc31)CCN2C(=O)c1cc(Cc2n[nH]c(=O)c3ccccc23)ccc1F (stereo not drawn) | 9.51 | 96 nM | > 10 µM | Ratio [5]: 2; fold change (FC) (SK-OV-3 [6]): 10.6; Tmax [7]: 25.2 min; inhibition [8]: Active; fold change (FC) (SK-OV-3 [9]): 9.3; half-life [10]: 104 min; Vd [11]: 4.27 L/kg; clearance [12]: 38 mL/min/kg; IC50 (PARP 1, 2 and 3): 66.1 nM; inhibition at 5 µM (hERG (KCNH2)): 17%; Cmax [13]: 722 ng/mL; Ratio CC50/IC50 [14]: 300; AUC(0-inf) [15]: 1820 ng·h/mL; CC50 [4]: 23.3 nM; bioavailability [16]: 21%
O=C(CCN1CCc2cccc3c2C1CNC3=O)NCC(=O)N1CC=C(c2ccc(F)cc2)CC1 (stereo not drawn) | 5.96 | – | – | –
Cc1c(Cc2ccc(F)c(C(=O)N3CCc4cccc5c4C3CNC5=O)c2)n[nH]c(=O)c1C (stereo not drawn) | 7.44 | > 1000 nM | > 10 µM | –
O=C1NCC2c3c(cccc31)CCN2C(=O)C1CCN(C(=O)c2cc(Cc3n[nH]c(=O)c4ccccc34)ccc2F)CC1 (stereo not drawn) | 8.72 | > 1000 nM | > 10 µM | CC50 [4]: 344 nM
O=C(c1cc(Cc2n[nH]c(=O)c3ccccc23)ccc1F)N1CCc2cccc3c2C1CC3O (stereo not drawn) | 7.06 | > 10000 nM | > 10 µM | –
C[C@@H](NC(=O)CN1CCc2cccc3c2C1CNC3=O)C(=O)N1CC=C(c2ccc(F)cc2)CC1 (stereo partly drawn) | 6.68 | – | – | –
O=C1CC2c3c(cccc31)CCN2C(=O)c1cc(Cc2n[nH]c(=O)c3ccccc23)ccc1F (stereo not drawn) | 8.46 | 4.53 nM | > 10 µM | Ratio [5]: 160; fold change (FC) (SK-OV-3 [6]): 22.2; Tmax [7]: 26.4 min; inhibition [8]: Active; fold change (FC) (SK-OV-3 [9]): 19.5; half-life [10]: 66.6 min; Vd [11]: 4.56 L/kg; CL (Rattus norvegicus [17]): 7.67 L/h/kg; IC50 (PARP 1, 2 and 3): 0.49 nM; inhibition at 5 µM (hERG (KCNH2)): 34%; Cmax [13]: 116 ng/mL; Ratio [18]: 40; AUC (Rattus norvegicus [19]): 980 ng·h/mL; CC50 [4]: < 0.26 nM; F (Rattus norvegicus [20]): 10%
O=C(NC1CNC(=O)c2ccccc21)c1cccc(Cc2n[nH]c(=O)c3ccccc23)c1 (stereo not drawn) | 6.84 | > 10000 nM | > 10 µM | –
O=C(CN1CCc2cccc3c2C1CNC3=O)N[C@H](Cc1ccccc1)C(=O)N1CC=C(c2ccc(F)cc2)CC1 (stereo partly drawn) | < 5.00 | – | – | –
C[C@H](NC(=O)CN1CCc2cccc3c2C1CNC3=O)C(=O)N1CC=C(c2ccc(F)cc2)CC1 (stereo partly drawn) | 7.72 | – | – | –
O=C1NCC2c3c(cccc31)CCN2CC(=O)N1CC2CCCNC2C1 (stereo not drawn) | 5.03 | – | – | –
Cc1cc(Cc2ccc(F)c(C(=O)N3CCc4cccc5c4C3CNC5=O)c2)n[nH]c1=O (stereo not drawn) | 6.68 | – | – | –
NC1CC2c3c(cccc31)CCN2C(=O)c1cc(Cc2n[nH]c(=O)c3ccccc23)ccc1F (stereo not drawn) | 7.12 | > 10000 nM | > 10 µM | –
COc1ccc(N2CCN(C(=O)CNC(=O)CCN3CCc4cccc5c4C3CNC5=O)CC2)cc1 (stereo not drawn) | 5.06 | – | – | –

Structure (SMILES) | pIC50 [1] | CC50 [2] | CC50 [3] | other results
O=C(N[C@@H]1C[C@@H](O)c2ccccc21)c1cc(Cc2n[nH]c(=O)c3ccccc23)ccc1F (relative stereo) | 9.24 | 2270 nM | 4.26 µM | CC50 [4]: 775 nM
O=C(CN1CCc2cccc3c2C1CNC3=O)N[C@@H](Cc1ccccc1)C(=O)N1CC=C(c2ccc(F)cc2)CC1 (stereo partly drawn) | 6.31 | – | – | –
O=C(NC1CNC(=O)c2ccccc21)c1cc(Cc2n[nH]c(=O)c3ccccc23)ccc1F (stereo not drawn) | 7.06 | > 10000 nM | > 10 µM | –
COc1ccc(N2CCN(C(=O)CNC(=O)CCCN3CCc4cccc5c4C3CNC5=O)CC2)cc1 (stereo not drawn) | 5.05 | – | – | –
O=C(c1cc(Cc2n[nH]c(=O)c3ccccc23)ccc1F)N1CCN(C(=O)C2CC2)CC1 [OLAPARIB] | – | 201 nM | > 10 µM | fold change (FC) (SK-OV-3 [6]): 10.4; fold change (FC) (SK-OV-3 [9]): 9.6; CC50 [4]: 43.2 nM
O=C1NCC2c3c(cccc31)CCN2CC(=O)N1CCC2CNCC21 (stereo not drawn) | 5.03 | – | – | –
O=C(NCC(=O)N1CCc2cccc3c2C1CNC3=O)c1cc(Cc2n[nH]c(=O)c3ccccc23)ccc1F (stereo not drawn) | 7.48 | > 1000 nM | > 10 µM | –
O=C1NCC2c3c(cccc31)CCN2C(=O)C1CCCN1C(=O)c1cc(Cc2n[nH]c(=O)c3ccccc23)ccc1F (stereo not drawn) | 7.35 | > 1000 nM | > 10 µM | –
O=C(N[C@@H]1C[C@H](O)c2ccccc21)c1cc(Cc2n[nH]c(=O)c3ccccc23)ccc1F (relative stereo) | 8.32 | 418 nM | 1.49 µM | CC50 [4]: 4520 nM
COc1ccc(N2CCN(C(=O)CNC(=O)CN3CCc4cccc5c4C3CNC5=O)CC2)cc1 (stereo not drawn) | 6.52 | – | – | –
O=C(c1cc(Cc2n[nH]c(=O)c3ccccc23)ccc1F)N1CCc2cccc3c2C1CC3F (stereo not drawn) | 9.25 | > 10000 nM | > 10 µM | CC50 [4]: 4300 nM
O=C(CCN1CCc2cccc3c2C1CNC3=O)NCC(=O)N1CCN(c2ccccc2F)CC1 (stereo not drawn) | 5.05 | – | – | –
O=C1NCC2c3c(cccc31)CCN2CC(=O)N1C[C@H]2CNC[C@H]2C1 (stereo partly drawn) | 5.06 | – | – | –
O=C1NCC2c3c(cccc31)CCN2C(=O)c1cc(Cc2n[nH]c(=O)c3c2CCCC3)ccc1F (stereo not drawn) | 8.74 | 114 nM | > 10 µM | Ratio [18]: 2
O=C1CC2c3c(cccc3N1)CCN2C(=O)c1cc(Cc2n[nH]c(=O)c3ccccc23)ccc1F (stereo not drawn) | 6.41 | > 10000 nM | > 10 µM | –
O=C(c1cc(Cc2n[nH]c(=O)c3ccccc23)ccc1F)N1CCc2cccc3c2C1CNC3 (stereo not drawn) | 6.81 | > 10000 nM | > 10 µM | –
CN(C(=O)c1cc(Cc2n[nH]c(=O)c3ccccc23)ccc1F)C1CC(=O)c2ccccc21 (stereo not drawn) | 7.95 | 4680 nM | > 10 µM | –
